Tested on: MS2 coat protein
Experiment: apparent Kd, MS2 coat protein; higher = weaker binding; RNA-MaP array; FMN 200 µM where present
Summary of the method: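 Green signal was scaled to red-channel RNA signal and control-cluster median Fmax, and the apparent Kd was taken as the median of filtered per-cluster binding-curve fits. The binding series used SNAP-549-labelled MS2 coat protein from 0.7 or 1.5 nM, doubling to 3 µM, on designs transcribed by stalled E. coli RNA polymerase on Illumina sequencing-chip clusters. Each series ran without and then with constant ligand in 100 mM Tris-HCl pH 7.5, 80 mM KCl, 4 mM MgCl2, BSA, DTT, yeast tRNA and Tween-20.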

[1] = designed as: OFF switch for flavin mononucleotide, no ligand
[2] = ligand present: flavin mononucleotide, designed as: OFF switch for flavin mononucleotide
[3] = designed as: ON switch for flavin mononucleotide, no ligand
[4] = ligand present: flavin mononucleotide, designed as: ON switch for flavin mononucleotide

Row | Sequence | apparent Kd [1] [nM] | apparent Kd [2] [nM] | apparent Kd [3] [nM] | apparent Kd [4] [nM]
1 | GGAUAGGACAGAGGAUAUACCGAUAGGAUCUACUAUCGAAGAAUCCUCACAUGAGGAUCACCCAUGUAGAAGGCUGUCCUAUCG | 40.3 | 646 | – | –
2 | GUCACUAGAGGAUAUACAAUGGUAUAUGAUCCUAGAGACAAACAUGAGGAUCACCCAUGUAGAAGGCUAGUAUU | 155 | 37.4 | – | –
3 | CGCUAGUCAGGAUAUACGAACAUGUCAAAAGACGUGAAGGGACAUGAGGAUCACCCAUGUAGAAGGGACUAGCC | 32.8 | 115 | – | –
4 | AUUUAGAGAGGAUAUAUUAUGUGAAACAUGAGGAUCACCCAUGUAAUAUGAUGGAUAUAAAUAGAAGGCUCAUUUA | 33 | 24.4 | – | –
5 | CGUGUCGCAUGAGGAUAUGGUCAGCUUUGCUGACCAGAAGGCAUGUCAAUAGACAUGAGGAUCACCCAUGUAGUUAAGACACGA | – | – | 592 | 39.8
6 | AUCAGCACGUGAGGAUAUGCGUCACUGCGUCAGCAGUGUGGUAAGAUCACAUGAGGAUCACCCAUGUAGAAGGCACGAGCUGAU | 34 | 460 | – | –
7 | ACUCGACAUGAGGAUCACCCAUGUGAGGAUAUGGCCUGUUUGGCGUGUGCUGGCUCUGUCAGAAGGCGCGUGGG | 41.7 | 89.3 | – | –
8 | CUGUGACGGUGCGCAAGUGGACGGAGAAGGGUCACAUGAGGAUCACCCAUGUGGGCCUGCUAUUGACAGGAUAUCCGUUCGUAC | 5.94 | 6.46 | – | –
9 | AGCUACGUUUCGUAGCAGCUAGGUGAGGAUAUCCUUUACAUGAGGAUCACCCAUGUAUAGCCAUGGGAGAAGGCGCCUAGAAAG | – | – | 181 | 16.9
10 | UCAUUUCUGUAAGGAUAUAUAAACAUGACGAUACAUGAGGAUCACCCAUGUGUAGAAGGUACAAAUACAUAUAAUGCAAUGUUC | 14.8 | 12.9 | – | –
11 | UUGGAGUUCGUAGGAUAUGUAGGAUAUUCCUACAUGAGGAUCACCCAUGUUUACAUGGAAGAAGGACAGAAGGACGAGCUCCAU | – | – | 1580 | 16.2
12 | GAGGAACAUGAGGAUCACCCAUGUGAGGAUAUGCAUAGUGAGGUAGUAGACGUUGAAUGCAGAAGGUACACUGA | 47.6 | 34.3 | – | –
13 | UUACUCAUGUAAGGAUAUGCAGCCGAAACGGCUGCAGAAGGUACUACAAUACAUGAGGAUCACCCAUGUAAAAUAAAUAAAGUU | – | – | 53.7 | 22.7
14 | CUGUUAUAGGUCCAUUUUUACAACAUGAGGAUCACCCAUGUGCAGGAUAUCGUGUUAAUUUUCAUCGAGAAGGGCAUAGUCACG | 31.5 | 61.2 | – | –
15 | GAUUAACAUGAGGAUCACCCAUGUGAGGAUAUGGACUGGCUCACUUUUCGAUUCCCGUCUAGAAGGCGCAUUUU | 50.1 | 50.1 | – | –
16 | AAUUGACACGUAGGAUAUCGCUCUAAUUUAACACGAGAAGGACGUACAUGAGGAUCACCCAUGUUAAAUGGUGUAGAUUAGUUG | 30.9 | 88 | – | –
17 | UGGUGAAGUGUAGGAUAUGGAGGUGGGUUUUGGCCAGAAGGACAUGAGGAUCACCCAUGUGGUAGAGGGUUGGUGGUGGCCCGU | 16.7 | 15.2 | – | –
18 | UUACAUACAAAGGUACAUGAGGAUCACCCAUGUUUAUUGGGAAGAAGGGUAACAGUACUACAUAUAUAGGAUAUUUCACAAAUG | – | – | 195 | 144
19 | GAAUAAUUGAUCCUUUUUUAUUACAUGAGGAUCACCCAUGUGCAGGAUAUCGAUUGUUGUAGUUUCGAGAAGGGCAAGAACUGU | 187 | 280 | – | –
20 | GCUGACGAUGUAGGAUAUCUCGACGAUAAGUCGAGAGAAGGACAUGAGGAUCACCCAUGUACUCUAACGUCAGCGAGGAAACUC | 17.2 | 18.5 | – | –
21 | ACGUGUCGUGUAGGAUAUGACACAGGAAACUGGUCAGAAGGACAUGAGGAUCACCCAUGUAAAAUGUUUAAGAAUGACGUAUGC | 49.3 | 94.9 | – | –
22 | ACACUCUAUGCAGGAUAUCGAGCCUGGGCCUUGUUUUUUGUAAACAUGAGGAUCACCCAUGUCUUCGAGAAGGGCAUAACACCG | 372 | 136 | – | –
23 | AAAAAGUGAGGAUAUACAUGAAAAAAAAAAAAAAAAAAAAAACAUGAGGAUCACCCAUGUAGAAGGCGCAAAAA | 55.1 | 45.7 | – | –

Source: the EternaBench riboswitch data
